In ChEMBL document CHEMBL4732034, “Amino alcohol acrylonitriles as broad spectrum and tumour selective cytotoxic agents” (RSC Med Chem, 2021):

Key:
[1] = Cytotoxicity against human SJG2 cells assessed as growth inhibition measured after 72 hrs by SRB assay; assay type: functional; conditions: SJ-G2
Procedure, shortened: (§1)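 Cancer lines were kept in DMEM with 10% FBS and glutamine at 37 °C, 5% CO2, and seeded at 2500–4000 cells per well in duplicate. Compound (from 40 mM DMSO stocks) was added 24 h after plating and left for 72 h. Cells were TCA-fixed, stained with SRB and read at 540 nm. GI50 came from an eight-point dose-response, using the change from day-0 optical density, with three to four independent replicates.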

[2] = system: MCF7; experiment: Cytotoxicity against human MCF-7 cells assessed as growth inhibition measured after 72 hrs by SRB assay; assay type: functional; procedure, shortened: as §1
[3] = system: BE(2)-C; experiment: Cytotoxicity against human BE2C cells assessed as growth inhibition measured after 72 hrs by SRB assay; assay type: functional; procedure, shortened: as §1
[4] = system: DU-145; experiment: Cytotoxicity against human DU-145 cells assessed as growth inhibition measured after 72 hrs by SRB assay; assay type: functional; procedure, shortened: as §1
[5] = system: A2780; experiment: Cytotoxicity against human A2780 cells assessed as growth inhibition measured after 72 hrs by SRB assay; assay type: functional; procedure, shortened: as §1
[6] = system: HT-29; experiment: Cytotoxicity against human HT29 cells assessed as growth inhibition measured after 72 hrs by SRB assay; assay type: functional; procedure, shortened: as §1
[7] = Cytotoxicity against human MCF10A cells assessed as growth inhibition measured after 72 hrs by SRB assay; assay type: cell-based, MCF-10A
[8] = system: NCI-H460; experiment: Cytotoxicity against human H460 cells assessed as growth inhibition measured after 72 hrs by SRB assay; assay type: functional; procedure, shortened: as §1
[9] = system: MIA PaCa-2; experiment: Cytotoxicity against human MIA cells assessed as growth inhibition measured after 72 hrs by SRB assay; assay type: functional; procedure, shortened: as §1
[10] = system: A-431; experiment: Cytotoxicity against human A431 cells assessed as growth inhibition measured after 72 hrs by SRB assay; assay type: functional; procedure, shortened: as §1
[11] = system: U-87 MG; experiment: Cytotoxicity against human U87 cells assessed as growth inhibition measured after 72 hrs by SRB assay; assay type: functional, U-87MG ATCC; procedure, shortened: as §1

Row | Structure (SMILES) | GI50 [1] [µM] | GI50 [2] [µM] | GI50 [3] [µM] | GI50 [4] [µM] | GI50 [5] [µM] | GI50 [6] [µM] | GI50 at 72 h [7] [µM] | GI50 [8] [µM] | GI50 [9] [µM] | GI50 [10] [µM] | GI50 [11] [µM]
1 | CN1CCN(CC(O)COc2ccc(/C=C(\C#N)c3ccc(Cl)c(Cl)c3)cc2)CC1 (racemic) | 2.2 | 2.3 | 2.4 | 2.4 | 2.5 | 1.2 | 2.4 | 2.6 | 2.6 | 1.8 | 2.7
2 | N#C/C(=C\c1ccc(OCC(O)CN2CCN(c3ccc([N+](=O)[O-])cc3)CC2)cc1)c1ccc(Cl)c(Cl)c1 (racemic) | > 50 | > 50 | > 50 | > 50 | > 50 | > 50 | > 50 | > 50 | > 50 | > 50 | > 50
3 | N#C/C(=C\c1ccc(OCC(O)CN2CCOCC2)cc1)c1ccc(Cl)c(Cl)c1 (racemic) | 9.3 | 5.3 | 3 | 13 | 8.9 | 3.1 | 5.6 | 8.7 | 13 | 3 | 17
4 | Cc1ccc(N2CCN(CC(O)COc3ccc(/C=C(\C#N)c4ccc(Cl)c(Cl)c4)cc3)CC2)cc1 (racemic) | 2.9 | 2.3 | 2.7 | 2.7 | 3 | 2.6 | 3.5 | 2.5 | 3 | 3.1 | 6
5 | N#C/C(=C\c1ccc(OCC(O)CNC2CCCCC2)cc1)c1ccc(Cl)c(Cl)c1 (racemic) | 2.7 | 2.7 | 2.8 | 2.4 | 2.9 | 2 | 2.8 | 2.2 | 2.7 | 2.2 | 2.8
6 | N#C/C(=C\c1ccc(OCC(O)CNc2ccc(Cl)cc2)cc1)c1ccc(Cl)c(Cl)c1 (racemic) | 15 | 11 | 14 | 15 | 10 | 7 | 17 | 11 | 14 | 15 | 16
7 | N#C/C(=C\c1ccc(OCC(O)CNc2ccc(Br)cc2)cc1)c1ccc(Cl)c(Cl)c1 (racemic) | 11 | 5.3 | 11 | 13 | 10 | 6 | 13 | 6.8 | 11 | 11 | 16
8 | N#C/C(=C\c1ccc(OCC(O)CN2CCCCCC2)cc1)c1ccc(Cl)c(Cl)c1 (racemic) | 5.3 | 2.8 | 2.6 | 4.6 | 3 | 1.7 | 3.1 | 3.5 | 5.5 | 2.9 | 3.8
9 | N#C/C(=C\c1ccc(OCC(O)CN2CCN(c3ccccc3)CC2)cc1)c1ccc(Cl)c(Cl)c1 (racemic) | 9 | 4.1 | 16 | 3.5 | 6.3 | 3.3 | 4.8 | 4 | 5.7 | 6.3 | 5.4
10 | CC1CCCN(CC(O)COc2ccc(/C=C(\C#N)c3ccc(Cl)c(Cl)c3)cc2)C1 (racemic) | 2.8 | 2.3 | 2.6 | 4 | 2.8 | 2.4 | 2.5 | 2.9 | 3.3 | 2.5 | 2.8
11 | N#C/C(=C\c1ccc(OCC(O)CN2CCN(c3ccc(C(F)(F)F)cc3)CC2)cc1)c1ccc(Cl)c(Cl)c1 (racemic) | > 50 | > 50 | > 50 | > 50 | > 50 | – | > 50 | > 50 | > 50 | > 50 | > 50
12 | N#C/C(=C\c1ccc(OCC(O)CN2CCN(c3ccc(Cl)cc3)CC2)cc1)c1ccc(Cl)c(Cl)c1 (racemic) | 24 | 15 | > 50 | 32 | 15 | 9 | 18 | 28 | 17 | 27 | > 50
13 | N#C/C(=C\c1ccc(OCC(O)CN2CCCC2)cc1)c1ccc(Cl)c(Cl)c1 (racemic) | 3.7 | 2.8 | 2.8 | 4.2 | 2.7 | 1.5 | 2.9 | 3 | 5.6 | 2.6 | 5.6
14 | N#C/C(=C\c1ccc(OCC(O)CN2CCC(c3ccccc3)CC2)cc1)c1ccc(Cl)c(Cl)c1 (racemic) | 2.5 | 2.5 | 2.6 | 2.7 | 2.7 | 1.9 | 2.5 | 2.7 | 2.4 | 2.6 | 2.9
15 | CC(=O)c1ccc(N2CCN(CC(O)COc3ccc(/C=C(\C#N)c4ccc(Cl)c(Cl)c4)cc3)CC2)cc1 (racemic) | > 50 | 11 | > 50 | 12 | 40 | 7.7 | 7.5 | > 50 | > 50 | 30 | > 50
16 | Cc1ccc(CN2CCN(CC(O)COc3ccc(/C=C(\C#N)c4ccc(Cl)c(Cl)c4)cc3)CC2)cc1 (racemic) | 2.4 | 1.7 | 2 | 4.5 | 1.5 | 1.4 | 2.4 | 2.7 | 2.6 | 2.4 | 3.6
17 | CC1CCN(CC(O)COc2ccc(/C=C(\C#N)c3ccc(Cl)c(Cl)c3)cc2)CC1 (racemic) | 3 | 2.3 | 2.6 | 4.6 | 2.7 | 1.7 | 2.7 | 2.9 | 3.4 | 2.6 | 2.9
